From ChEMBL document CHEMBL1137792, “The immobilization of gossypol derivative on N-polyvinylpyrrolidone increases its water solubility and modifies membrane-active properties” (J Med Chem, 2009)

Key:
[1] = Effect on nonenergized Wistar rat liver mitochondrial membrane permeability assessed as increase in permeability to Ca2+ ion at 20 uM; assay type: ADME, mitochondria, Mitochondria
Outline: (§1)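 Passive swelling of nonenergized rat liver mitochondria (1.0 mg/mL protein) in iso-osmotic nitrate media, Tris-HNO3 pH 7.4, rotenone 0.33 μg/mL, 25 °C, stirred: KNO3 120 mM; Mg2+ and Ba2+ 80 mM; Ca2+ 40 mM with 120 mM sucrose. Absorbance decrease at 520 nm followed; swelling rates normalised to the K+ rate set as 1. Five recordings.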

[2] = Toxicity in Wistar rat erythrocytes assessed as induction of hemolysis at 50 uM; assay type: cell-based, Erythrocyte; details: read-out: Activity
Outline: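 Freshly isolated, washed rat erythrocytes as 2% suspension in 140 mM NaCl, 10 mM Tris-citrate, 1 mM EDTA, pH 7.5, incubated 30 min at 37 °C with compound (20-100 μM range); spun at 1000g, supernatant OD540 read against water-lysed cells as 100%. Mean ± SEM, n=9.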

[3] = Toxicity in human erythrocytes assessed as reduction of membrane fluidity at 0.4 uM by fluorescent anisotropy relative to untreated control; assay type: cell-based; details: erythrocyte
Outline: (§2)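 Human erythrocyte ghosts (hypotonic Tris-HCl/EDTA lysis) diluted in PBS pH 7.4, 2 min at 37 °C with compound (0.05-0.75 μM final), then DPH 1 μM final, 15 min dark at room temperature; steady-state anisotropy, excitation 348/emission 426 nm; ratio to no-compound control (Ai/A0). Mean ± SEM, n=8.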

[4] = Effect on nonenergized Wistar rat liver mitochondrial membrane permeability assessed as increase in permeability to Mg2+ ion at 20 uM; assay type: ADME, mitochondria, Mitochondria; outline: as §1
[5] = Decrease in Wistar rat liver mitochondrial membrane fluidity assessed as rotational correlation times of spin probe at 0.15 uM by ESR; assay type: ADME, mitochondria, Mitochondria
Outline: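 ESR of rat liver mitochondria (1 mg/mL protein) in 145 mM KCl, 10 mM Tris-HCl pH 7.4 with nitroxide spin probe added in ethanol to 10^-6 M final; 2 min incubation with compound (range 0.025-0.3 μM) before spectra; rotational correlation time τc derived. Mean ± SEM, n=9, three independent experiments.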

[6] = Toxicity in human erythrocytes assessed as reduction of membrane fluidity by fluorescent anisotropy; assay type: cell-based; details: erythrocyte; outline: as §2
[7] = Effect on nonenergized Wistar rat liver mitochondrial membrane permeability assessed as increase in permeability to Ba2+ ion at 20 uM; assay type: ADME, mitochondria, Mitochondria; outline: as §1
[8] = Effect on nonenergized Wistar rat liver mitochondrial membrane permeability assessed as increase in permeability to potassium ion at 20 uM; assay type: ADME, mitochondria, Mitochondria; outline: as §1
[9] = Drug binding to Wistar rat liver mitochondrial membrane assessed as [14C] labeled megosin after 5 mins; assay type: ADME, tissue-based; details: in vitro
Outline: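 Mitochondria (10 mg protein/mL) incubated with 14C-labeled compound (10 nmol/mg protein, 9.45 mCi/mmol) plus 50-fold unlabeled (500 nmol/mg) at 22 °C with stirring; vacuum filtration through nitrocellulose, two water rinses, filters dried 24 h and counted by liquid scintillation; bound label expressed as cpm and % of total radioactivity. Mean ± SEM, n=12.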

Cc1cc2c(c(O)c1-c1c(C)cc3c(c1O)/C(=C/NCCS(=O)(=O)[O-])C(=O)C(O)=C3C(C)C)/C(=C/NCCS(=O)(=O)[O-])C(=O)C(O)=C2C(C)C.[Na+].[Na+] [MEGOSIN]
Activity [1]: Active | hemolysis at 50 µM [2]: 68% | fold change (FC) [3]: 1.83 | Activity [4]: Active | Activity [5]: 32.1 ×10⁻¹⁰ s | Activity [6]: Dose-dependent effect | Activity [7]: Active | Activity [8]: Active | Drug uptake [9]: 88.2%
